Source: PubChem (Sanford-Burnham Center for Chemical Genomics)
Rows were chosen to be rich in hits. Some 0.77% of all compounds tested hit in one or more screens of this group.
hIAP inh: blocks human intestinal alkaline phosphatase | inhibition, % at 10 µM | AID 2544 | actives 0.12% (n = 330,000) | purified IAP, CDP-Star luminescence, 30 min;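 active means inhibition reaching a set limit with compound at 10 µM in the primary screen, cut at about 35% in these data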
Target sequence (P09923 whole entry, looked up): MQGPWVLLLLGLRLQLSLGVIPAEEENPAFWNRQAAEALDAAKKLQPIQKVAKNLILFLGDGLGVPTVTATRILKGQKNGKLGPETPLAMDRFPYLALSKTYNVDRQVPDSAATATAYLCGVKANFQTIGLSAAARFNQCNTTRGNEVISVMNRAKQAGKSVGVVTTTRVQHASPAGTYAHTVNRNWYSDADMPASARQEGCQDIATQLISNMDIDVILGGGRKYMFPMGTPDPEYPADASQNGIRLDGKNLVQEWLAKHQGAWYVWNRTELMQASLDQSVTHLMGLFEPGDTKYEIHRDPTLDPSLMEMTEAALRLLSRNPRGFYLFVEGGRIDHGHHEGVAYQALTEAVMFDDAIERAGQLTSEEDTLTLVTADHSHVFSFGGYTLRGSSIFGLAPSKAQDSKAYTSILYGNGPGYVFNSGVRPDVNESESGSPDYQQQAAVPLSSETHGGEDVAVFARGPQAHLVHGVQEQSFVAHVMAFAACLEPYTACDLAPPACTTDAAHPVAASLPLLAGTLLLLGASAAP
bIAP inhibitor: intestinal alkaline phosphatase (bovine) inhibition; 190,000 tested, under 10 active; inhibition, % at 20 µM; purified bovine IAP, CDP-star luminescence, 30 min; AID 1019;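 active means over 50% inhibition of intestinal alkaline phosphatase at 20 µM in the single-dose screen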
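System: Purified bovine intestinal alkaline phosphatase (IAP) enzyme | Input: IAP diluted 1/65,000,000 in the well | Also added: CDP-star chemiluminescent phosphatase substrate, 30 µM final | Dosing: 20 µM single dose | Times: Enzyme reaction for 30 min at room temperature | Detection: Luminescence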
bIAP activator: intestinal alkaline phosphatase (bovine) activation. purified bovine IAP, CDP-star luminescence, 30 min; stronger effect = higher value; fold of DMSO-control signal, blank-subtracted. actives 0.17% (n = 200,000). AID 1016. activation factor at 20 µM;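 active means activation factor of 2 or more at 20 µM, a signal rise over negative controls twice the positive control's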
hIAP activ: increases human intestinal alkaline phosphatase activity | purified human IAP, CDP-Star luminescence, 30 min; stronger effect = higher value; 1 = vehicle-only enzyme, 0 = enzyme-free background | activation factor at 10 µM | actives 0.16% (n = 330,000) | AID 2524;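 active means activation factor of the enzyme at least 2-fold when tested at 20 µM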
mIAP act: increases mouse intestinal alkaline phosphatase activity. activation factor at 10 µM. actives 0.24% (n = 330,000). muIAP, CDP-Star luminescence, 30 min; stronger effect = higher value; 1 = vehicle-only enzyme signal, 0 = enzyme-free wells;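 active means activation factor of at least 2 at 20 µM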
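Assay system: mouse IAP enzyme; Reagent: CDP-Star chemiluminescent phosphatase substrate; Compound: DMSO-dissolved test compounds; Incubation: 30 min, room temperature; Technique: luminescence from enzymatic CDP-Star hydrolysis; Controls: DMSO-only wells and no-enzyme negative control.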
mIAP inh: blocks mouse intestinal alkaline phosphatase; purified mouse IAP, CDP-Star luminescence, 30 min; inhibition, % at 10 µM; actives 0.2% (n = 330,000);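 active means inhibition of at least 40% at 10 µM in the primary screen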
A number is an active result; n = inactive; x = no result shown.

SMILES	hIAP inh	bIAP inhibitor	bIAP activator	hIAP activ	mIAP act	mIAP inh
Cc1ccc(CSCc2nc3ccccc3[nH]2)cc1	x	n	2.3	x	x	x
Cc1ccc(/C(O)=C2/C(=O)C(=O)N(c3ccccn3)C2c2cccc([N+](=O)[O-])c2)cc1 (configuration not stated)	n	x	x	n	n	n
CCCCOc1ccc(CSCCNC(=S)Nc2ccccc2)cc1	n	n	n	n	n	n
Clc1cccc(Cl)c1CSc1nnc(-c2ccncc2)s1	n	x	x	2.1	n	n
NS(=O)(=O)c1ccc(N2N=C(c3ccccc3)CC2c2ccc(F)cc2)cc1 (configuration not stated)	n	n	n	n	2.08	n
Cc1ccc(N=C2NC(=O)/C(=C\c3ccco3)S2)cc1	n	n	n	n	n	45
FC(F)Oc1ccc(NC(=S)NCc2ccccc2)cc1Cl	n	n	n	n	2.2	n
Cc1ccc(NC(=S)NC(C)CCc2ccccc2)cc1C (configuration not stated)	n	n	n	n	2.5	n
COc1ccccc1NS(=O)(=O)c1cccc(C(=O)N/N=C/c2ccc([N+](=O)[O-])o2)c1	n	x	x	n	n	n
CC(C)(C)OC(=O)C[C@H]1C/C=C\C[C@@H](CC(=O)N(CCO)Cc2ccccc2)C(=O)N[C@@H](Cc2ccccc2)COC1=O	n	x	x	n	n	n
CC(C)CCNC(=O)c1ccc(-n2cnc3cccnc32)cc1	n	x	x	n	n	n
COc1ccc(C(=O)NCCSc2ccccc2)cc1OC	n	n	n	n	n	n
O=C(CSc1n[nH]c(-c2ccccc2F)n1)Nc1cc(F)ccc1F	n	x	x	n	n	n
Cc1ccc(NC(=O)Cc2csc(-c3ccccc3)n2)cc1F	36	n	n	n	n	n
O=C(NCC1CCN(Cc2ccccc2Cl)CC1)Nc1ccccc1F	n	x	x	n	n	n
Cc1nc(C)n(CC(C)C(=O)N2CCN(S(=O)(=O)c3ccc(Cl)cc3)CC2)n1 (configuration not stated)	n	x	x	n	n	n
CCOC(=O)c1sc(NC(=O)Nc2cccc(Cl)c2)cc1C	n	n	n	n	2	n
COC(=O)c1cccc(NC(=O)Nc2ccc(Cl)c(Cl)c2)c1	n	n	n	n	3	n
N#CC1=C(S)N(c2ccccc2)C(c2ccc(-c3cc(Cl)ccc3Cl)o2)NC1=O (configuration not stated)	n	n	2	n	n	n
CCCCC(=O)c1ccc(O)cc1	n	n	n	n	n	n
Cc1ccc(NC(=S)NC2CCSc3ccccc32)cc1 (configuration not stated)	n	x	x	n	3.7	n
CCN(CCNC(=O)C1CCN(Cc2nc(-c3cccc(Cl)c3)oc2C)CC1)c1ccccc1	n	n	2.9	n	n	n
Cc1nc2c3ccccc3nc(NNC(=O)CCC(=O)NC3CCCC3)n2n1	n	n	n	n	n	n
Cc1cccc(NC(=O)[C@H](Cc2ccccc2)NC(=O)OCc2ccccc2)c1	n	n	n	n	n	n
Cc1nnc(NC(=O)CSc2nnc(C)c(=O)n2N)s1	n	x	x	n	n	n
SMILES	hIAP inh	bIAP inhibitor	bIAP activator	hIAP activ	mIAP act	mIAP inh
COc1ccccc1NS(=O)(=O)c1cccc(NC(=O)Nc2cccc(Cl)c2)c1	n	n	n	n	2.2	n
Cc1cccc(C(=O)N/N=C/c2ccc[nH]2)c1	n	n	n	n	n	40
NC1=NC2(CCCCC2)n2c(nc3ccccc32)N1	n	n	2.2	n	n	n
Cc1cccc(N=Cc2cc3c(cc2[N+](=O)[O-])OCO3)c1	n	n	n	n	n	n
Oc1ccc(/C=N/NC(=S)Nc2cccnc2)cc1O	n	n	n	n	n	79
COc1ccccc1NC(=S)NCc1ccc(Cl)cc1	n	x	x	n	n	n
CC(=O)N1CCOc2ccc(S(=O)(=O)N3CCC(C(=O)Nc4ccc(C)cc4)CC3)cc21	n	x	x	n	n	n
CC(/C=C1\SC(=S)N(CCC(=O)Nc2nc(C)cs2)C1=O)=C\c1ccccc1	n	x	x	n	n	n
COc1ccc(CCNC(=O)CSc2cn(Cc3cccc(C)c3)c3ccccc23)cc1OC	n	n	n	n	2.2	n
CCOc1ccc(C(=O)N/N=C/c2ccccc2[N+](=O)[O-])cc1	n	n	2	n	n	n
CN(C)CCCNS(=O)(=O)c1ccc(N2CCC(c3ccc(Cl)cc3)=N2)cc1	n	n	2.2	n	n	n
CCCCCOc1ccc(CSCCNC(=S)Nc2ccccc2)cc1	n	n	n	n	2.5	n
Fc1ccc(CNC(=S)Nc2cccc(C(F)(F)F)c2)cc1	n	n	n	n	2.6	n
CC[n+]1ccccc1/C=C1\Sc2ccc(C)cc2N1C	n	x	x	n	n	n
COc1ccc(C(C(=O)NC2CCCC2)N(Cc2cccs2)C(=O)c2ccn[nH]2)cc1OC (configuration not stated)	n	n	2.3	n	n	n
COc1ccc(-c2csc(Nc3ccc(S(N)(=O)=O)cc3)n2)cc1	n	n	n	n	n	n
O=C(NC1CCCC1)c1cc2nc(-c3ccco3)cc(C(F)(F)F)n2n1	n	x	x	n	n	n
CCN(CC(=O)Nc1ccc(NC(C)=O)cc1)C(=O)/C=C/c1c(C)nn(-c2ccc(F)cc2)c1C	n	x	x	n	n	n
CCOc1ccc(S(=O)(=O)N2CCC(C(=O)NCc3ccncc3)CC2)cc1Cl	n	x	x	n	n	n
N#Cc1c(N)sc2c1CCCCCC2	n	n	n	n	n	n
COc1ccc(-c2nc3ccccc3n2Cc2ccccc2)cc1	n	n	3	n	n	n
CCN(CC)CCn1c(NCc2nc3ccccc3n2Cc2ccccc2)nc2ccccc21	n	n	2	n	n	n
O=C(CCCc1ccccc1)Nc1ccnn1C1CCN(Cc2ccccn2)CC1	n	x	x	n	n	n
C=CCn1cc(CN2CCC(C(=O)Nc3ccc(Oc4cccnc4)cc3)CC2)c(C)n1	n	x	x	n	n	n
O=C1S/C(=C\C=C\c2ccco2)C(=O)N1c1ccc(O)cc1	n	n	n	n	n	80
CSCCC(NC(=O)c1ccccc1Cl)C(=O)N(C)CC(=O)Nc1ccc(N2CCOCC2)cc1 (configuration not stated)	n	x	x	n	n	n
CC(C)Cn1c(N)c(C(=O)COC(=O)c2ccncc2)c(=O)n(C)c1=O	n	n	n	n	n	n
Cc1cccc(C(=O)NNc2ncnc3c2cnn3C)c1	n	n	n	2.1	n	n
